By IC50 is commonly meant the midpoint of a concentration-inhibition curve.

For eleven compounds, IC50 and Activity results are on record in ChEMBL document CHEMBL1150382, “Benzanilides with spasmolytic activity: chemistry, pharmacology, and SAR” (Bioorg Med Chem, 2008).

Data set [1] can be described thus: Spasmolytic activity in guinea pig terminal ilea. It is filed as functional, Cavia porcellus. The procedure, abridged:
(§1)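 Precontracted with 60 mM KCl at a resting tension of 4.9 mN. After a 45 min control period, compound (1–100 µM) was added cumulatively to steady state. Isometric force was recorded as % decrease; IC₅₀ from 4–6 experiments, mean ± SEM.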

A short description of data set [2]: Toxicity in guinea pig vascular smooth muscle. It is filed as tissue-based, Cavia porcellus, Muscle tissue. An outline of the steps:
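Guinea pig aortic rings in oxygenated Krebs–Henseleit at 35 °C, contracted with 90 mM KCl. Compound was added cumulatively up to 100 µM, and relaxation of isometric contraction force was recorded.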

A short description of data set [3]: Spasmolytic activity in guinea pig terminal ilea relative to resveratrol. Format: functional, Cavia porcellus. An outline of the steps: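 Ileal IC₅₀ was measured as for the KCl-precontracted (60 mM) guinea pig terminal ileum with cumulative dosing up to 100 µM. It is expressed as a potency index relative to resveratrol.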
A short description of data set [4]: Toxicity in guinea pig heart muscle. Format: tissue-based, Cavia porcellus, Muscle tissue. An outline of the steps:
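Guinea pig heart muscle in oxygenated Krebs–Henseleit at 35 °C. Isometric contraction force was measured in electrically stimulated papillary muscles (Purkinje fibres removed, diameter <0.87 mm). Chronotropic effect was measured as spontaneous activity of isolated right atria. Compounds were added cumulatively. Paired Student's t-test.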

Data set [5] in a line: Relaxation of KCl-induced contraction in guinea pig terminal ilea assessed as reduction of contraction force at 100 uM. It is filed as functional, Cavia porcellus. The arrangement: scale not given: the % may be the effect or the level left. An outline of the steps: as §1
The nature of data set [6]: Relaxation of KCl-induced contraction in guinea pig terminal ilea assessed as reduction of contraction force at 30 uM. Details: scale not given: the % may be the effect or the level left. Format: functional, Cavia porcellus. The procedure, abridged: as §1

Take `COc1cc(NC(=O)c2ccc(OC(F)(F)F)cc2)cc(OC)c1`: the IC50 in data set [1] was 7.5 µM. Besides, the Activity result in data set [2] was “Non-toxic”; in data set [3], 3.2; in data set [4], “Non-toxic”; in data set [5] it was 11.99%.

As for `Oc1ccc(/C=C/c2cc(O)cc(O)c2)cc1` [RESVERATROL], the IC50 in data set [1] was 24 µM. For the same compound, the Activity in data set [3] stood at 1.

With `CN(C)c1ccc(NC(=O)c2cc(F)cc(F)c2)cc1`, inhibition in data set [1] was half-maximal at 30 µM (IC50). For the same compound, the Activity result in data set [2] is given as “Non-toxic”; in data set [3], 0.8; in data set [4] it was “Non-toxic”; in data set [5] it was 23.93%.

In data set [1], `O=C(Nc1ccc(F)cc1)c1cc(F)cc(F)c1` showed an IC50 of 21 µM. The Activity result in data set [2] was “Non-toxic”; in data set [3] it was 1.14; in data set [4] it was “Non-toxic”; in data set [5], 30.55%.

`O=C(Nc1c(F)cc(F)cc1F)c1cc(F)cc(F)c1` gave an IC50 in data set [1] of 26 µM. In addition, the Activity result in data set [2] was “Non-toxic”; in data set [3], 0.92; in data set [4], “Non-toxic”; in data set [5] it was 9%.

Take `CSc1ccc(NC(=O)c2cc(F)cc(F)c2)cc1`: the half-inhibitory concentration (IC50) in data set [1] was 3.25 µM. Further, the Activity result is reported as “Non-toxic” in data set [2], 7.39 in data set [3], 2.8% in data set [6] and “Non-toxic” in data set [4].

For the compound `O=C(Nc1c(F)cc(F)cc1F)c1cc([N+](=O)[O-])cc([N+](=O)[O-])c1`, the IC50 in data set [1] is 32.5 µM. The Activity entry in data set [2] is on record as “Non-toxic”; in data set [3], 0.74; in data set [4], “Non-toxic”; in data set [5], 25.66%.

Take `O=C(Nc1c(F)cc(F)cc1F)c1ccc(F)cc1`: the IC50 in data set [1] worked out at 42 µM. The Activity result is “Non-toxic” in data set [2], 0.57 in data set [3], “Non-toxic” in data set [4] and 28.35% in data set [5].

In data set [1], `O=C(Nc1ccc(F)cc1F)c1cc(F)cc(F)c1` gave a half-inhibitory concentration (IC50) greater than 100 µM. Besides, the Activity entry in data set [2] was “Non-toxic”; in data set [3] it was greater than 0.24; in data set [4] it was “Non-toxic”; in data set [5], 51.13%.

`COc1cc(NC(=O)c2cc(F)cc(F)c2)cc(OC)c1OC` returned an IC50 in data set [1] of 27.5 µM. Also, the Activity entry in data set [2] is reported as “Non-toxic”; in data set [3], 0.87; in data set [4], “Non-toxic”; in data set [5], 22.87%.

As to `O=C(Nc1cc(F)cc(F)c1)c1ccc(F)cc1`, in data set [1], the IC50 is 8.5 µM. The Activity result in data set [2] is “Non-toxic”; in data set [3], 2.82; in data set [4], “Non-toxic”; in data set [5], 1.66%.
